HTRA1 inhibitor = inhibitors of human serine peptidase HTRA1. 340,000 compounds, 0.5% hits. Q92743. recombinant HTRA1, FP-rhodamine activity-based probe, fluorescence polarization. AID 504803. inhibition, % at 5.96 µM; in the data active means inhibition above about 36%
TCR CD3 inh = blocks the human TCR-CD3 interaction; TAMRA-labeled TCR probe fluorescence, biochemical; inhibition, % at 9.4 µM; 360,000 compounds, 0.37% hits; in the data active means inhibition above about 19%;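 further: recombinant mutant TCR 2C K166C tagged with TAMRA read by polarization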
PAD4 FP inh = inhibitors of human PAD4; Q9UM07; recombinant PAD4, RCA probe fluorescence polarization; inhibition, % at 6.36 µM; 330,000 compounds, 0.41% hits; AID 485272;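 active means percent inhibition above a cutoff equal to the mean of all tested compounds plus 3 SD, cut at about 15% in these data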
SIAE inh = inhibitors of human sialic acid acetylesterase SIAE; AID 1053197; 370,000 compounds, 0.69% hits; inhibition, % at 9.66 µM; SIAE FP-Rh probe binding, fluorescence polarization; Q9HAT2;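 active means inhibition above a cutoff: mean of compounds within the control limits plus 3 SD of those, cut at about 17% in these data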
TDP2 absorb = TDP2 (human) inhibition, absorbance primary screen; O95551; recombinant TDP2, T5PNP hydrolysis, p-nitrophenol absorbance 415 nm; inhibition, % at 12.8 µM; 370,000 compounds, 0.34% hits;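 active means inhibition above the mean of all tested compounds plus 3 SD, set per campaign, cut at about 25% in these data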
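Material: recombinant human TDP2; quantity: TDP2 enzyme at 120 nM final; medium: Tris-HCl pH 7.5 with MgCl2; compound: single concentration, 12.8 µM nominal, with 1% DMSO; incubation: 2 h enzyme incubation at 37 °C; signal: epi absorbance; measure: percent inhibition; benchmarks: high control without enzyme, low control DMSO plus TDP2; repeats: singlicate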
ABHD4 inh = inhibitors of mouse ABHD4; purified mABHD4, FP-Rh probe fluorescence polarization; 370,000 compounds, 0.54% hits; inhibition, % at 8.92 µM; AID 720543;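 active means inhibition exceeding the mean over every tested compound plus 3 SD, cut at about 30% in these data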
Target sequence (Q8VD66 whole entry, looked up): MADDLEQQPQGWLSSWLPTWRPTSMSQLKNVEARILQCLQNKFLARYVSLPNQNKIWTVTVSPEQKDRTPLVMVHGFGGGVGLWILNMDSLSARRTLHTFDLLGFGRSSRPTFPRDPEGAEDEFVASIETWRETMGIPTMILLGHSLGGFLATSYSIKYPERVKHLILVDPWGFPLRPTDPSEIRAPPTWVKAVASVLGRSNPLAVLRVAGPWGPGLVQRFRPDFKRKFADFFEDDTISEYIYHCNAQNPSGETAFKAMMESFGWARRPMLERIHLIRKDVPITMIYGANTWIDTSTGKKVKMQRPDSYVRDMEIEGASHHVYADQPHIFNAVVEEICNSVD
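Assay system: mABHD4 protein; medium: HEPES pH 7.0, NaCl, Pluronic buffer; dosing: 8.92 µM, single dose; schedule: 45 min + 60 min at 25 °C; signal: FP readout, ex 525 nm / em 598 nm; read-out: normalized percent inhibition of probe labeling; repeats: single replicate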
PAD4 FP conf = PAD4 (human) inhibition, confirmed; 1,200 compounds, 28% hits; inhibition, % at 6.36 µM; recombinant PAD4, RCA probe fluorescence polarization; AID 488796; shares compounds with PAD4 FP inh;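 active means mean inhibition across replicates above the hit cutoff set by the earlier primary screen, cut at about 15% in these data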;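 further: inhibitors block active-site labeling by the probe so polarization falls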
A number is an active result; n = inactive; x = not tested or not shown; + = active, no number. A selection: hits, their analogues and other compounds. The true share with any hit is near 2%.

SMILES	HTRA1 inhibitor	TCR CD3 inh	PAD4 FP inh	SIAE inh	TDP2 absorb	ABHD4 inh	PAD4 FP conf
CCOc1ccc(NC(=O)N(O)C2(C#N)CCCCC2)cc1	n	n	x	n	n	n	x
Cc1nn(CC(=O)NCc2cccnc2)c(C)c1[N+](=O)[O-]	n	n	n	n	n	n	x
COC(=O)c1ccccc1NC1=C/C(=N\S(=O)(=O)c2cccs2)c2ccccc2C1=O	n	n	37.5	n	n	n	35.4
COc1ccc2c(C(=O)NCc3ccc4c(c3)OCO4)c(-c3ccc(S(C)(=O)=O)cc3)sc2c1	n	n	n	n	n	n	x
O=C(O)CN1C(=O)/C(=C\c2ccccc2OCc2ccc(Cl)cc2)SC1=S	n	n	22	n	n	n	n
CCN1C=C(Cc2ccc(F)cc2)C2=C(C1)C(c1ccc(F)cc1)C(C#N)=C(N)O2 (centres undefined)	n	n	23.8	n	n	n	n
COc1cc(/C=C(\C(=O)O)c2ccc(S(=O)(=O)N3CCCC3)s2)cc(OC)c1	n	n	x	n	n	n	x
O=C(C=Cc1ccc2c(c1)OCO2)c1ccccc1	n	n	x	n	n	n	x
Cc1ccccc1-n1nnnc1Sc1nnnn1-c1ccccc1	n	n	19	n	n	n	n
Cc1ncc(N=Nc2ccccc2Cl)c(-c2ccccc2)n1	n	n	n	n	n	n	x
COc1ccc(C(=O)Nc2nc3ccccc3[nH]2)cc1OC	n	n	n	n	n	n	x
COc1ccc(CCN2C(=O)CC(Nc3ccc(N4CCOCC4)cc3)C2=O)cc1OC (centres undefined)	n	n	19.7	n	n	n	19.4
CC(=O)Nc1cccc2ccc(O)cc12	n	n	x	n	n	n	x
Cc1nonc1OC(C)CNc1ccc([N+](=O)[O-])cc1 (centres undefined)	n	n	56.0	n	n	n	n
Cc1ccccc1C(=O)NNC(=O)CSc1nc2ccccc2c(=O)[nH]1	n	n	23	n	n	n	n
CCOC(=O)C1=C(C)N(C[C@@H]2CC[C@@H](Cc3ccc(-c4ccccc4)cc3)O2)C(=O)NC1c1ccc(SCc2ccco2)c([N+](=O)[O-])c1 (some centres undefined)	n	n	n	n	n	n	x
Nc1nc2c(s1)COc1ccccc1-2	n	n	n	n	n	n	x
CCN(CC)c1ccc(C=Nc2ccc(C)cc2)c(O)c1	n	n	n	n	n	n	x
CC1(C)CC2(CC(c3ccc(F)cc3)c3ccc(O)cc3O2)NC(=S)N1 (centres undefined)	n	n	n	n	n	n	x
O=C(COC(=O)Cc1n[nH]c(=O)c2ccccc12)NNC(=O)c1ccc(Cl)cc1	n	n	n	n	n	n	x
O=C(Nc1ccc(Nc2ccccc2)cc1)c1ccccc1	x	n	46	n	n	n	n
COc1cccc(/C=C2\Oc3ccc(O)cc3C2=O)c1O	n	n	16	n	n	n	n
COc1cccc(NC(=O)CN(C)C(=O)C23CC4CC(CC(Cl)(C4)C2)C3)c1	n	n	+	n	n	n	n
CCSc1c([N+](=O)[O-])c(=O)n(-c2ccccc2)c2ccccc12	n	n	22.8	n	n	n	20.8
Cc1nnc(N/N=C/c2cc(C)n(-c3ccc(F)cc3)c2C)n1N	n	n	29.0	n	62.1	n	n
SMILES	HTRA1 inhibitor	TCR CD3 inh	PAD4 FP inh	SIAE inh	TDP2 absorb	ABHD4 inh	PAD4 FP conf
O=C(Nc1ccccc1C(=O)N1CCCCC1)c1ccccc1C(F)(F)F	n	n	n	n	n	n	x
COC(=O)C1=C(C)N(Cc2ccc(Cl)cc2)C(=S)NC1c1ccc(OC)cc1 (centres undefined)	x	n	x	n	n	n	x
COc1cccc(C2=CC(c3ccc(OC)c(OC)c3)NC(=S)N2)c1 (centres undefined)	x	n	30	n	n	n	56
Cc1ccc(S(=O)(=O)N2CCN(C(=O)Cc3ccccc3)CC2)cc1C	n	n	21.8	n	n	n	n
Cc1ccccc1NC(=O)Cc1nc(COC(=O)CC(C)c2ccccc2)cs1 (centres undefined)	n	n	x	n	n	n	x
Cc1ccc(CC(=O)N2CCN(S(=O)(=O)c3ccccc3)CC2)cc1C	n	n	n	n	n	n	x
Cc1ccc(OCc2cc(C(=O)NC(C)Cc3cccc(C)n3)no2)cn1 (centres undefined)	n	n	n	n	n	n	x
COc1cc(SC#N)ccc1N=Cc1c(C)[nH]n(-c2ccc(Cl)cc2)c1=O	n	n	30.3	n	n	n	37.3
COc1ccc(-n2c(COc3ccc(Cl)cc3)nnc2SCC(=O)Nc2ccc3c(c2)OCO3)cc1	x	x	x	n	n	n	x
O=Cc1ccc(Sc2nnc(-c3ccccc3)o2)c([N+](=O)[O-])c1	n	x	24	x	x	x	24
O=c1cc(-c2cccc3ccccc23)[nH][nH]1	n	n	n	n	n	n	x
CC(=O)Oc1ccc(/C=C2/C(=O)N(c3ccccc3)N=C2C)cc1	n	n	54.0	n	71.0	n	n
COc1ccc(OC)c(S(=O)(=O)N2CCCCC2C(=O)N2CCN(CCO)CC2)c1 (centres undefined)	x	x	x	n	n	n	x
Nc1ccc(-c2c3ccc(=O)cc-3oc3cc(O)ccc23)c(C(=O)O)c1	n	x	21	x	x	x	n
CC(=O)c1cccc(OCc2cc(C(=O)N3CCSCC3)no2)c1	n	n	35	n	n	n	n
CCCCC(=O)NC(=S)Nc1cccc(NC(=O)c2ccccc2)c1	n	n	n	n	n	n	x
Cc1cc2ncn(-c3ncccc3[N+](=O)[O-])c2cc1C	n	n	87	n	n	n	n
CCc1cc(SC#N)cc(CC)c1NC(=O)CCl	n	n	16.0	n	n	n	n
Cc1ccc(S(=O)(=O)/N=C2/C=C(Sc3ncn[nH]3)C(=O)c3ccccc32)cc1	n	x	39	x	x	x	n
Nc1nc2cc(S(=O)(=O)NC3=NCCCCC3)ccc2s1	n	n	28.2	n	n	n	25.3
Cn1cccc1/C=C1\SC(=S)N(NC(=O)c2ccccc2Cl)C1=O	n	n	17.6	n	n	n	n
Cc1ccc(N2C(=O)/C(=C\c3ccco3)SC2=S)cc1	n	n	n	n	n	n	x
Cc1ccc(CS(=O)(=O)c2ncc(Cl)c(C(=O)Nc3nnc(C(C)C)s3)n2)cc1	n	n	95	n	n	n	n
CN1CCN(c2nc3nonc3nc2N2CCN(C)CC2)CC1	n	n	21	n	n	n	n
CCSc1ccc(-c2nn(-c3ccccc3)cc2/C=C(/C#N)C(=O)NCCCOC)cc1	n	n	18	n	n	n	32
Cc1ccc(S(=O)(=O)N2CCC(c3nc4ccccc4o3)CC2)s1	x	x	x	n	n	n	x
CCC1(C)Cc2c(sc3nc(SC)[nH]c(=S)c23)CO1 (centres undefined)	x	x	35.7	x	x	x	27.0
N#CCCN(Cc1ccccc1)C(=O)c1cccs1	n	n	31.1	n	n	n	n
